Data set [1] concerns Human immunodeficiency virus 1. The data set can be described thus: Antiviral activity against HIV1 infected in CD4/CXCR4/CCR5 expressing human P4R5 MAGI cells preincubated with cells for 24 hrs followed by viral infection measured after 48 hrs by beta-galactosidase reporter gene assay. The class given is functional, organism-based.
Another data set addresses Gag-Pol polyprotein (Human immunodeficiency virus type 1 group M subtype B (isolate HXB2)(HIV-1), UniProt P04585). The data set can be described thus: Inhibition of HIV1 reverse transcriptase polymerase activity using 18 nucleotide DNA primer and 100 nucleotide DNA template after 30 mins. On the set-up: species or system Human immunodeficiency virus 1. In a few lines: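 Full-length RT at 20 nM with 40 nM template/primer (18-nt DNA primer on 100-nt DNA template) and 10 µM dNTPs in 50 mM Tris pH 7.8, 50 mM NaCl. Started with 6 mM MgCl2, with 1% DMSO and increasing compound concentrations. Primer extension ran 30 min at 37 °C and was stopped with 100 mM EDTA.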

For data set [2], the target named is Human immunodeficiency virus type 1 reverse transcriptase (Human immunodeficiency virus 1, UniProt Q72547). The data set can be described thus: Inhibition of HIV1 reverse transcriptase RNaseH activity using 3'-fluorescein/5'-Dabcyl labeled HTS-1 substrate.
In data set [3] the target is Human immunodeficiency virus type 1 integrase (Human immunodeficiency virus 1, UniProt Q7ZJM1). The data set can be described thus: Inhibition of HIV integrase strand transfer activity using 5'-biotin/3'-Cy5-labeled DNA substrate preincubated for 5 mins followed by substrate addition measured after 30 mins by HTS assay.
A short description of data set [4]: Cytotoxicity against human P4R5 MAGI cells. Format: cell-based. The method in brief:
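P4R5 cells express CD4, CXCR4, CCR5 and an HIV LTR-driven β-galactosidase reporter. They were seeded at 4×10^3 cells per well in DMEM/10% FBS with puromycin (1 µg/mL).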

A short description of data set [5]: Effective permeability of the compound at 10 uM after 5 hrs by PAMPA. The class given is ADME. The method in brief: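 Lipid-precoated PAMPA plates thawed 30 min at room temperature. Compounds diluted from 10 mM DMSO stock into DPBS to 10 µM final and placed in donor wells, with DPBS in acceptor wells. Incubated 5 h at 25 °C without agitation. Donor and acceptor concentrations measured by LC-MS/MS. Pe calculated from acceptor and equilibrium concentrations, filter area 0.3 cm² and well volumes.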

The values below come from ChEMBL document CHEMBL4270570 (Eur J Med Chem, 2018).

The structures appear in SMILES notation.

Sequence of Human immunodeficiency virus type 1 integrase (Q7ZJM1 whole entry): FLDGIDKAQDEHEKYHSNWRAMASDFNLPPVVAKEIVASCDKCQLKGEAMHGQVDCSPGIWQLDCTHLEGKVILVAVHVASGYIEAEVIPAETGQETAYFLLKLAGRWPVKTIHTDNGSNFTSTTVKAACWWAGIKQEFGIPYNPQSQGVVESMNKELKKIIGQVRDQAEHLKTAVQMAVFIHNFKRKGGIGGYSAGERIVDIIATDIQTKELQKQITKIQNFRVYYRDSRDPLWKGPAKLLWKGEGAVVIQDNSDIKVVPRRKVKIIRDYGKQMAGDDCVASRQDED

In data set [1], `COc1ccc(-c2ccc(Sc3cc(=O)n(O)c(=O)[nH]3)cc2)cc1OC` came in with an EC50 of over 20 µM. The IC50 on Gag-Pol polyprotein came out at 10 µM; in data set [2], 0.004 µM; in data set [3], 0.33 µM. For the same compound, the CC50 in data set [4] is over 100 µM. The Peff in data set [5] amounted to 0.9 ×10⁻⁶ cm/s.
The compound `O=c1cc(Sc2ccc([N+](=O)[O-])cc2)[nH]c(=O)n1O` came in with an EC50 in data set [1] of over 20 µM. The IC50 at Gag-Pol polyprotein is over 10 µM; in data set [2], 0.012 µM; in data set [3] it was 3.4 µM. This compound also displayed a CC50 in data set [4] of over 100 µM. For the same compound, in data set [5], the Peff is 0.032 ×10⁻⁶ cm/s.
Consider `O=c1cc(Sc2ccccc2-c2ccc(F)cc2)[nH]c(=O)n1O`, for which the response in data set [1] was half-maximal at 11 µM (EC50). The IC50 at Gag-Pol polyprotein is over 10 µM; in data set [2], 0.012 µM; in data set [3], over 100 µM. This compound also registered a CC50 in data set [4] of over 100 µM.
Take `O=c1cc(Sc2ccc(Cl)cc2)[nH]c(=O)n1O`: the EC50 in data set [1] was over 20 µM. In addition, the IC50 is over 10 µM at Gag-Pol polyprotein, 0.012 µM in data set [2] and 0.64 µM in data set [3]. In addition, in data set [4], the CC50 was over 100 µM. This compound also yielded a Peff in data set [5] of 0.35 ×10⁻⁶ cm/s.
Compound `Cc1ccc(Sc2cc(=O)n(O)c(=O)[nH]2)cc1` yielded an EC50 in data set [1] of over 20 µM. The IC50 against Gag-Pol polyprotein was over 10 µM; in data set [2], 0.033 µM; in data set [3] it was 2.8 µM. Also, the CC50 in data set [4] is over 100 µM. In addition, the Peff in data set [5] was 0.92 ×10⁻⁶ cm/s.
Compound `O=c1cc(Sc2ccccc2-c2ccc(C(F)(F)F)cc2)[nH]c(=O)n1O` had an EC50 in data set [1] of 7 µM. The IC50 on Gag-Pol polyprotein is over 10 µM; in data set [2] it was 0.013 µM; in data set [3] it was over 100 µM. In addition, in data set [4], the CC50 is over 100 µM.
Compound `O=c1cc(Sc2ccc(-c3ccc(O)cc3)cc2)[nH]c(=O)n1O` returned an EC50 in data set [1] of over 20 µM. For the same compound, the figures for the IC50 (against Gag-Pol polyprotein; in data set [2]; in data set [3]) were over 10 µM, 0.004 µM and 0.17 µM, respectively. Moreover, the CC50 in data set [4] was over 100 µM. In data set [5], the Peff was 0.039 ×10⁻⁶ cm/s.
